According to ChEMBL document CHEMBL2029262, “Receptor-ligand interaction-based virtual screening for novel Eg5/kinesin spindle protein inhibitors” (J Med Chem, 2012):
pIC50: −log10 of the molar value. Activity calls are given as the source filed them. The calls are words filed in the database; no cut-off is given here.

Legend:
DU-145 [1] = test: Growth inhibition of human DU145 cells after 2 days by MTT assay; type: functional
Summary of the method: (§1)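 DU145 or HT29 cells in RPMI 1640 with 10% heat-inactivated FBS, 37 °C, 5% CO2. Seeded at 3 × 10^3 cells/well, exposed to a range of compound concentrations in duplicate for two days. Read-out was MTT-type tetrazolium dye for up to 4 h, overnight solubilization of formazan, then OD at 570 nm. GI50 was derived.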

HT-29 = test: Growth inhibition of human HT-29 cells after 2 days by MTT assay; type: functional; summary of the method: as §1
HeLa [2] = test: Induction of monoastral spindle formation in human HeLa cells assessed as cells with misaligned chromosomes at 25 uM after 8 hrs by immunofluorescence assay; type: functional, cell-based
[3] = target: T1, Kinesin-like protein KIF11 (Homo sapiens) (UniProt P52732); test: (§2) Inhibition of Eg5 ATPase activity by pyruvate kinase/lactate dehydrogenase-linked assay; parameters: concentration or dose not given beside the values
T1 sequence (whole entry): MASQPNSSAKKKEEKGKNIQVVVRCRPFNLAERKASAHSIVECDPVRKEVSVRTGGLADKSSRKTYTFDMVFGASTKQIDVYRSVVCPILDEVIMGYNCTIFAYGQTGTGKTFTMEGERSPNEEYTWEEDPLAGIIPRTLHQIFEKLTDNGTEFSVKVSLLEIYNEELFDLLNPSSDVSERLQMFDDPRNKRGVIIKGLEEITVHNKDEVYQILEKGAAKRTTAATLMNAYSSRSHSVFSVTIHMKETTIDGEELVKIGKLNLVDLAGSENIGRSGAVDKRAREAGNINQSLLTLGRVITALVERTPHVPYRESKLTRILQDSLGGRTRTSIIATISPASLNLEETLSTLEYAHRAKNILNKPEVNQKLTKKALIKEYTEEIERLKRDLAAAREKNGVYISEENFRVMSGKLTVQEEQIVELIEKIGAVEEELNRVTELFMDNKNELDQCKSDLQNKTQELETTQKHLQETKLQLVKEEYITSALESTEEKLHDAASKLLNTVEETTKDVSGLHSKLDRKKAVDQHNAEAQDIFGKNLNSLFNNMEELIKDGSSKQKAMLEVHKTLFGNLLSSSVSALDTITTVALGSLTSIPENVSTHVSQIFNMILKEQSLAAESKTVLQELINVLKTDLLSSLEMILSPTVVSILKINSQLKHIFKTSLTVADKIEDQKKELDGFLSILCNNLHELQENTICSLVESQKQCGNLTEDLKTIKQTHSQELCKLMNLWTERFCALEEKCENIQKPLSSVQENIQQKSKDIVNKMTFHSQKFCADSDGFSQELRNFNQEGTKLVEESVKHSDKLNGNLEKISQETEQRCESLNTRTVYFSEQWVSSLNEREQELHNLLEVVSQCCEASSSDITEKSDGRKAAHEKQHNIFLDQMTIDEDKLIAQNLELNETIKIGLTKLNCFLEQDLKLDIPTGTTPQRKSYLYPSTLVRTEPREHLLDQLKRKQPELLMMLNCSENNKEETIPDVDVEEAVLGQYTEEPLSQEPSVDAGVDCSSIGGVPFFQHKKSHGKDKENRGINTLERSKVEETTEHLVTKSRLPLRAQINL
Summary of the method: (§3)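 Basal steady-state ATPase of 200 nM Eg5 2–368, measured by pyruvate kinase/lactate dehydrogenase coupling in ACES buffer pH 6.9 with Mg acetate, EGTA, EDTA and β-mercaptoethanol, at 25 °C with up to 2.0% DMSO. STLC was the positive control. Each concentration was run in triplicate and reported as mean ± SD to give IC50.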

[4] = target: T2, Kinesin heavy chain isoform 5A (Homo sapiens, UniProt Q12840); test: Inhibition of human Kif5A ATPase activity by pyruvate kinase/lactate dehydrogenase-linked assay
T2 sequence (Q12840 whole entry): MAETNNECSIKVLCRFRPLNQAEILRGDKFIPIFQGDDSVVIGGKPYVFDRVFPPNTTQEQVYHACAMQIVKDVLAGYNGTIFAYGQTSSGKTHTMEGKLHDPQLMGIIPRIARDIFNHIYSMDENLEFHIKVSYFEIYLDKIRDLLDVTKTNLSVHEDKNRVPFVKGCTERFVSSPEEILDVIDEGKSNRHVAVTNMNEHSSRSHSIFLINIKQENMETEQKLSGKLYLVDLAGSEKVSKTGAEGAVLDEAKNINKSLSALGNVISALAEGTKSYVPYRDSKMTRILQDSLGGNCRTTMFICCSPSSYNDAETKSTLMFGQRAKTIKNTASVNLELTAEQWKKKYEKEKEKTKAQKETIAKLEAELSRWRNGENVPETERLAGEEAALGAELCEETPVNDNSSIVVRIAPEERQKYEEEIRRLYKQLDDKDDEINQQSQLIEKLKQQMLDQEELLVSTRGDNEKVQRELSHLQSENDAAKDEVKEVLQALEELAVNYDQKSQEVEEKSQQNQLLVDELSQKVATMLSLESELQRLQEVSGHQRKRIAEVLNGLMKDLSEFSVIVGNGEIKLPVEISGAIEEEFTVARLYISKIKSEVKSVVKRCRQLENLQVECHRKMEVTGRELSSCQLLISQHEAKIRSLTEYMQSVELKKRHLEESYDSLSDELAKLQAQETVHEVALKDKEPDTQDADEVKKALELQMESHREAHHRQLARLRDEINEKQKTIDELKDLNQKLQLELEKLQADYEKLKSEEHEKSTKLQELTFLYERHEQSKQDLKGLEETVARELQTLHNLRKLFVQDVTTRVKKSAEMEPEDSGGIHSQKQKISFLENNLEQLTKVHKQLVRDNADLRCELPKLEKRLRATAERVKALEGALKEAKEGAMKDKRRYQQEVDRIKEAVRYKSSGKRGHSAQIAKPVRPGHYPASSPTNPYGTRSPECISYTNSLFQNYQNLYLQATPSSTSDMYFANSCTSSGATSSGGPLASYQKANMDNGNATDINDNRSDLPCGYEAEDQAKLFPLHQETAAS
Summary of the method: (§4)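 HsKif5A or HsKif5C ATPase measured with the same pyruvate kinase/lactate dehydrogenase-linked format, at 25 °C in ACES buffer pH 6.9 with up to 2.0% DMSO. Concentrations were run in triplicate.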

HeLa [5] = test: Induction of monoastral spindle formation in human HeLa cells at 25 uM after 8 hrs by immunofluorescence assay; type: functional, cell-based
Summary of the method: (§5)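 HeLa cells grown in D-MEM with 10% fetal calf serum on poly-D-lysine-coated coverslips and allowed to adhere at least 36 h. Compounds were diluted in medium from 25 mM DMSO stocks and applied for 8 h. Cells were fixed in 2% paraformaldehyde, permeabilized with 0.2% Triton X-100, and stained for β-tubulin and centromeres, with DAPI for DNA. Mitotic cells with monoastral versus bipolar spindles were counted by epifluorescence microscopy.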

[6] = target: T3, Kinesin heavy chain isoform 5C (Homo sapiens, UniProt O60282); test: Inhibition of human Kif5C ATPase activity by pyruvate kinase/lactate dehydrogenase-linked assay; summary of the method: as §4
T3 sequence (O60282 whole entry): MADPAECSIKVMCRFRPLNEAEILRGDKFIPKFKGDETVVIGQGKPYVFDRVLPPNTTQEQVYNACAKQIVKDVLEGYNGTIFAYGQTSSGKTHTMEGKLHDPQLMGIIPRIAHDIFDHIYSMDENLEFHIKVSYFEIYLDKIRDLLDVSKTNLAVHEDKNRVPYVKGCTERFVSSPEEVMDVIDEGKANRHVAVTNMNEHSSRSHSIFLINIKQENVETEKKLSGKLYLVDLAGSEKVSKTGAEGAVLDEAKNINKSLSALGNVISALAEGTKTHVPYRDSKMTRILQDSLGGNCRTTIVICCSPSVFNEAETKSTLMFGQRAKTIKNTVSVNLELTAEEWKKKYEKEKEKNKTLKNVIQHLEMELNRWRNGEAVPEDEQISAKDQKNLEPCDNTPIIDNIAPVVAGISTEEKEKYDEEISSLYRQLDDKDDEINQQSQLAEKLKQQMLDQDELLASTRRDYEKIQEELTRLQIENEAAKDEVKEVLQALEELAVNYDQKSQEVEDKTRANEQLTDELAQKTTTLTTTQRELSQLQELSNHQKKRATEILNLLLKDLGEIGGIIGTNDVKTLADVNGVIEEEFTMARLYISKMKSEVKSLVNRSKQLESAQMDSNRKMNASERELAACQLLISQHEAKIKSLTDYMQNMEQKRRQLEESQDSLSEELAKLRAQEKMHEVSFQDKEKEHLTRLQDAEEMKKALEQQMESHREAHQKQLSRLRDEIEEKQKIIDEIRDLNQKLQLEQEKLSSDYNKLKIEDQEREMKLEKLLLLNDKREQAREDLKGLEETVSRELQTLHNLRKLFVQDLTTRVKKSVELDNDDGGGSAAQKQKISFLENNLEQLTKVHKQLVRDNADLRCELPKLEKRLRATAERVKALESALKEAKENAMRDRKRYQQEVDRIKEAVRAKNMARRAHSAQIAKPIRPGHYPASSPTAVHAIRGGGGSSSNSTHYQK

DU-145 [7] = test: Selectivity ratio of GI50 for human DU145 cells to GI50 for human HT29 cells; type: functional
[8] = target: T4, Kinesin-like protein KIF11 (Homo sapiens, UniProt P52732); test: as §2; conditions: for pIC50: read-out: IC50; summary of the method: as §3
T4 sequence (P52732 whole entry): T1 sequence (whole entry)

HeLa [9] = test: Induction of monoastral spindle formation in human HeLa cells at 50 uM after 8 hrs by immunofluorescence assay; type: functional; summary of the method: as §5
HeLa [10] = test: Induction of monoastral spindle formation in human HeLa cells assessed as interphase cells with cortical MT bundles at 25 uM after 8 hrs by immunofluorescence assay; type: functional, cell-based

| SMILES | GI50 (DU-145 [1]; DU-145, 48 h) [µM] | GI50 (HT-29; HT-29, 48 h) [µM] | Activity (HeLa [2]) | inhibition [3] | IC50 [4] | Activity (HeLa [5]) | IC50 [6] | RatioGI50 (DU-145 [7]) | inhibition ([3]; concentration not given here) [%] | pIC50 [8] | GI50 (DU-145 [1]) | GI50 (HT-29) | Activity (HeLa [9]) [%] | pIC50 ([4]; read-out: IC50) | pIC50 ([6]; read-out: IC50) | IC50 [8] | Activity (HeLa [10]) |
| --- | --- | --- | --- | --- | --- | --- | --- | --- | --- | --- | --- | --- | --- | --- | --- | --- | --- |
| COC(=O)c1c(NC(=O)c2ccccc2Br)sc(C)c1C | > 100 | 33.7 | Active | inactive | – | – | – | – | – | – | – | – | – | – | – | – | – |
| Cc1ccsc1CCN1C(=S)N(c2ccc(F)cc2)C(=O)C1CC(=O)Nc1ccc(F)cc1 (stereo unspecified) | 31 | 16.7 | – | – | Not Active | Active | Not Active | 2 | 80 | 6.22 | – | – | – | – | – | – | – |
| Cc1ccc2c(c1)-c1cc(C)nn1C(c1ccccc1F)N2 (stereo unspecified) | – | – | – | – | Not Active | inactive | Not Active | – | 60 | 5.20 | inactive | inactive | – | – | – | – | – |
| COc1ccc(N2C(=O)C(CC(=O)Nc3ccccc3)N(CCc3cccs3)C2=S)cc1 (stereo unspecified) | 34.3 | 17.7 | – | – | Not Active | – | Not Active | 2 | 60 | 6.00 | – | – | 50 | – | – | – | – |
| COC(=O)c1c(C)oc2c1cc(NS(=O)(=O)c1ccc(C(=O)O)cc1)c1ccccc12 | – | – | – | – | Not Active | inactive | Not Active | – | 80 | 4.10 | inactive | inactive | – | – | – | – | – |
| COc1ccc(NC(=O)CC2C(=O)N(c3ccccc3)C(=S)N2CCc2sccc2C)cc1 (stereo unspecified) | 42.3 | 19.6 | – | – | Not Active | – | Not Active | 2 | 60 | 5.62 | – | – | – | – | – | – | – |
| Cc1ccc(-n2c(=O)[nH]c3c(C(N)=O)nc(-c4ccc(F)cc4F)nc32)cc1C | 8.7 | 9.3 | – | – | – | inactive | – | – | 60 | 4.38 | – | – | – | 4.30 | 4.30 | – | – |
| Cc1cc(F)ccc1S(=O)(=O)N(C(=O)C1CCCCC1)c1ccc2oc(=O)sc2c1 | 41.2 | 19.4 | – | – | – | inactive | – | – | – | – | – | – | – | – | – | Not Active | – |
| O=C(O)CSc1cc(NS(=O)(=O)c2ccc(C(=O)O)cc2)c2ccccc2c1O | 21 | 4.4 | – | – | – | – | – | – | – | – | – | – | – | – | – | Not Active | Active |
